# Assay results taken from ChEMBL document CHEMBL1131417, “Characterization of novel N,N'-disubstituted piperazines as sigma receptor ligands” (J Med Chem, 1998).
# Tested on: Sigma 2 receptor; call rule not given here
# Assay: Binding affinity was tested against sigma-2 receptor in presence of dextrallorphan in rat liver membranes; NA =data not available
# Type: cell membranes, Membrane
# Summary of the method: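 Rat liver membranes (160 μg protein) were incubated with 5 nM [3H]DTG plus 1 μM dextrallorphan to mask σ-1 sites, in Tris-HCl pH 8.0, for 120 min at 25 °C. Twelve competitor concentrations spanned 0.05–10 000 nM or 0.5–100 000 nM. IC50 from curve fitting was converted to Ki by Cheng-Prusoff. Values are the mean ± SEM of 2–3 experiments, each run in duplicate.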
row,Structure (SMILES),Ki
1,COc1cccc(CCN2CCN(C(=O)Cc3cccc(OC)c3)CC2)c1,Not Active

# Target: Sigma 2 receptor
# Assay: Binding affinity was tested against sigma-2 receptor site in presence of dextrallorphan in rat liver membranes.
# Type: cell membranes, Membrane
# Summary of the method: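 Rat liver membranes (160 μg protein) incubated with 5 nM [3H]DTG plus 1 μM dextrallorphan to mask σ-1 sites, in Tris-HCl pH 8.0, 120 min at 25 °C. Twelve competitor concentrations spanning 0.05–10 000 nM or 0.5–100 000 nM. IC50 from iterative curve fit, converted to apparent Ki by Cheng–Prusoff. Mean ± SEM of 2–3 experiments, each in duplicate.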
row,Ki,Structure (SMILES)
1,9.4 nM,O=[N+]([O-])c1cccc(CCN2CCN(CCCc3ccccc3)CC2)c1
2,39 nM,Clc1ccc(CCN2CCN(CCCc3ccccc3)CC2)cc1Cl
3,1780 nM,NCCC(=O)N1CCN(CCCc2ccccc2)CC1
4,37 nM,Nc1cccc(CCN2CCN(CCCc3ccccc3)CC2)c1
5,4.9 nM,O=[N+]([O-])c1ccccc1CCN1CCN(CCCc2ccccc2)CC1
6,29 nM,COc1ccc(CCN2CCN(CCCc3ccccc3)CC2)cc1
7,14 nM,Nc1ccc(CCN2CCN(CCCc3ccccc3)CC2)cc1
8,4560 nM,CC(C)(C)OC(=O)NCCC(=O)N1CCN(CCCc2ccccc2)CC1
9,99 nM,COc1ccc(CCN2CCN(CCc3ccc(OC)cc3)CC2)cc1
10,3840 nM,NCCCC(=O)N1CCN(CCCc2ccccc2)CC1
11,18 nM,Nc1ccccc1CCN1CCN(CCCc2ccccc2)CC1
12,303 nM,NCC(=O)N1CCN(CCCc2ccccc2)CC1
13,999 nM,NCCCCN1CCN(CCCc2ccccc2)CC1
14,7.5 nM,COc1ccccc1CCN1CCN(CCCc2ccccc2)CC1
15,25 nM,O=[N+]([O-])c1ccc(CCN2CCN(CCCc3ccccc3)CC2)cc1
16,10 nM,COc1cccc(CCN2CCN(CCCc3ccccc3)CC2)c1
17,188 nM,NCCN1CCN(CCCc2ccccc2)CC1
18,126 nM,CC(C)(C)OC(=O)NCCCC(=O)N1CCN(CCCc2ccccc2)CC1
19,2000 nM,NCCCN1CCN(CCCc2ccccc2)CC1

row,Structure (SMILES),Ki
1,O=C(Cc1cccc([N+](=O)[O-])c1)N1CCN(CCCc2ccccc2)CC1,65 nM
2,O=C(Cc1ccccc1[N+](=O)[O-])N1CCN(CCCc2ccccc2)CC1,76 nM
3,COc1cccc(CCN2CCN(CCc3cccc(OC)c3)CC2)c1,29 nM
4,COc1ccc(CC(=O)N2CCN(CCCc3ccccc3)CC2)cc1,464 nM
5,COc1ccccc1CCN1CCN(C(=O)Cc2ccccc2OC)CC1,> 10 nM
6,O=C(Cc1ccc(Cl)c(Cl)c1)N1CCN(CCCc2ccccc2)CC1,78 nM
7,COc1ccccc1CCN1CCN(CCc2ccccc2OC)CC1,17 nM
8,COc1ccccc1CC(=O)N1CCN(CCCc2ccccc2)CC1,294 nM
9,COc1cccc(CC(=O)N2CCN(CCCc3ccccc3)CC2)c1,206 nM
10,O=C(Cc1ccc([N+](=O)[O-])cc1)N1CCN(CCCc2ccccc2)CC1,167 nM
11,COc1ccc(CCN2CCN(C(=O)Cc3ccc(OC)cc3)CC2)cc1,744 nM
